Only some compounds are listed: those with a hit (about 4.9% of all), similar ones and a draw of the others.
FLuc act counter – affects firefly luciferase, flagging false hits in luciferase stimulation screens; P08659; ATPlite luciferase biochemical, luminescence, 10 min; 0 = ATP-free wells, 1 = DMSO control; activation factor at 10 µM; 200,000 tested, under 10 active;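 active = luciferase activation factor, scaled between plate controls, of at least 2 with compound at 10 µM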
Target sequence (P08659 whole entry, looked up): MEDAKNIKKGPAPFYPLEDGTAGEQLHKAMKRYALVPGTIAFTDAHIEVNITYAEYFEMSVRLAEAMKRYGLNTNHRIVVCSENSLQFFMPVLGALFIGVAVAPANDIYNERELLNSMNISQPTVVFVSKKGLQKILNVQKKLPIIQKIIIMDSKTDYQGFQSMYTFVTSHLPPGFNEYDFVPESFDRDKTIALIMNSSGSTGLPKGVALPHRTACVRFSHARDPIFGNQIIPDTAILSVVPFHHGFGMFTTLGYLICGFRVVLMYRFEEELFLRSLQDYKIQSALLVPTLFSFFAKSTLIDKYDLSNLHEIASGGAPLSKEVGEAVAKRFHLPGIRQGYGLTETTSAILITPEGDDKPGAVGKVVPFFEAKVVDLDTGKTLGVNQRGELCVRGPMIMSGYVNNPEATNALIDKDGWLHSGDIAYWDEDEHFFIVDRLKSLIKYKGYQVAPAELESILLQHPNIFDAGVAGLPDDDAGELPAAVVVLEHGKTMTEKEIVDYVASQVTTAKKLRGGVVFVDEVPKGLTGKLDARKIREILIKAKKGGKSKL
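Material: Luciferase/luciferin reagent mix; Doses: test compounds dosed from 2 mM stocks in 100% DMSO; Schedule: 10 min incubation after luciferase reagent addition, room temperature; Measured by: luminescence from luciferase reaction; Read-out: luminescence gain marking luciferase activators.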
STAT3 inh-1 – STAT3 signaling inhibition; U3A cells, IL-6 STAT3-luciferase reporter, luminescence; host cell line lacks STAT1; inhibition, % at 5.5 µM; hit rate 0.89% among 190,000;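 active = inhibition above the mean inhibition across all screened compounds plus 3 SD, cut at about 44% in these data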;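 also: 0% = DMSO only wells and 100% = 100 µM nifuroxazide control wells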
STAT3 activator – increases IL-6 driven STAT3 reporter signal; U3A cells, IL-6 STAT3-luciferase reporter, luminescence; 100% = signal with IL-6 EC80 alone; activation (% of control), % at 5.6 µM; hit rate 0.91% among 190,000; AID 871;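 active = activation above the screen-wide mean of compound activation plus 3 SD, cut at about 130% in these data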;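 also: 0% = background luminescence of wells with medium and substrate only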
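Material: STAT3-luciferase reporter U3A cells; Probe or stimulus: IL-6 (33 ng/mL); Incubation: compound pre-incubation 1 h before IL-6, then 6 h stimulation at 37 °C; Technique: luminescence from STAT3-driven luciferase reporter; Evaluation: % activation versus median of IL-6-stimulated wells; Controls: IL-6-only high control.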
FLuc inhib CS – inhibits firefly luciferase, flagging false hits in luciferase inhibition screens. ATPLite firefly luciferase biochemical luminescence, 10 min. inhibition, % at 10 µM. hit rate 1.5% among 200,000;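 active = inhibition above about 50% when tested at 10 µM, limit read from the data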
STAT1 act – activators of IFN-gamma induced STAT1 signaling. activation (% of control), % at 5.5 µM. NIH 3T3 STAT1-luciferase reporter, luminescence; 100% = IFN-gamma alone, no compound. AID 932. hit rate 2.6% among 200,000;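 active = activation above the screen-wide mean activation plus 3 SD, cut at about 130% in these data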;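 also: raw ratio to IFN-gamma control signal so 100% means no change and 0% no light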
STAT1 blocker – reduces IFN-gamma driven STAT1 reporter signal | hit rate 0.35% among 200,000 | NIH 3T3 STAT1-luciferase reporter, luminescence | AID 920 | inhibition, % at 5.5 µM;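 active = inhibition above a set limit, the mean inhibition across all tested compounds plus 3 SD, cut at about 34% in these data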;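 also: 0% = IFN-gamma with DMSO and 100% = IFN-gamma with 300 µM nifuroxazide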
STAT3 inh-2 – STAT3 inhibition, confirmation assay. shares compounds with STAT3 inh-1. U3A cells, IL-6 STAT3 luciferase reporter, luminescence; cell line lacks STAT1. inhibition, % at 5.7 µM. AID 1265. hit rate 45% among 1,200;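 active = inhibition above the hit cutoff computed for the primary STAT3 screen, cut at about 44% in these data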;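 also: 0% = IL-6 plus DMSO and 100% = IL-6 plus nifuroxazide control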
NFkB inh 2 – NF-kappaB inhibition in STAT3 inhibitor counter-screen; shares compounds with STAT3 inh-1; hit rate 36% among 1,200; HEK293T NF-kB luciferase reporter, TNF-alpha induced; AID 1308; inhibition, % at 5.7 µM;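 active = inhibition above the mean of solvent-only control wells plus 3 SD, cutoff set per campaign, cut at about 13% in these data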;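 also: 0% = TNF-alpha with DMSO and 100% = TNF-alpha with MG high control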
STAT1 inh 2 – STAT1 inhibition in STAT3 inhibitor counter-screen | shares compounds with STAT3 inh-1 | NIH 3T3 STAT1-luciferase reporter, IFN-gamma induced, luminescence | inhibition, % at 5.7 µM | hit rate 27% among 1,200;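 active = inhibition above the mean plus 3 SD of solvent-only control wells, limit set per screening run, cut at about 16% in these data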;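 also: 0% = DMSO with IFN-gamma and 100% = nifuroxazide control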
The depositor's hits bear a star; nt = not tested or not shown.

SMILES	FLuc act counter	STAT3 inh-1	STAT3 activator	FLuc inhib CS	STAT1 act	STAT1 blocker	STAT3 inh-2	NFkB inh 2	STAT1 inh 2
COc1ccc(NC(=O)N2CCN(S(C)(=O)=O)CC2)c(OC)c1	1.1	-2	101	-7	91	9	nt	nt	nt
Cc1nc2ccc(-c3nc4ccccc4[nH]3)cc2[nH]1	0.2	46*	64	77*	125	-26	9	-11	-87
Cc1cc(C(=O)CSc2n[nH]c(N)n2)c(C)n1-c1cccc(F)c1	0.9	15	93	13	103	-4	nt	nt	nt
CCc1ccc(NC(=O)c2ccc(C3SCC(=O)N3CCc3ccccc3)cc2)cc1 (stereo not given)	1.1	46*	65	-8	102	-3	48*	15*	-2
O=C(CCCOc1ccc(Cl)cc1Cl)N1CCN(c2ccccn2)CC1	1.1	3	103	-6	102	-1	nt	nt	nt
Cc1cc(C)c(S(=O)(=O)NCc2ccncc2)c(C)c1	1	75*	38	-1	75	27	74*	27*	23*
O=C(NCc1ccccc1)c1cccc(COc2ccc3c(c2)CCC3)c1	0.8	56*	52	21	86	15	45*	34*	27*
COc1cc(SC)ccc1C(=O)Nc1ccc2c(c1)OCCO2	0.2	54*	59	83*	130*	-34	6	-36	-156
Cc1cc(C(=O)CSc2nc3ccccc3[nH]2)c(C)n1CC1CCCO1 (stereo not given)	0.5	97*	23	48	74	29	63*	22*	-57
CCOc1ccc(-c2nnc(-c3cccs3)o2)cc1	0.3	79*	39	65*	72	31	34	-3	-88
COc1cccc2cc(C(C)OC(=O)Nc3ccc(C)cc3)oc12 (stereo not given)	1.1	14	97	-8	101	-3	nt	nt	nt
O=C(Nc1cc(C(F)(F)F)ccc1Cl)c1ccncc1	1	17	88	-1	105	-6	nt	nt	nt
COc1ccc(/C=C/c2cc(-c3ccc(C)cc3)o[n+]2C)cc1	1.1	44*	68	-7	79	24	20	12	20*
CC1(C)CC(N2CCN(c3ccccc3)CC2)=CC(=[N+]2CCCC2)C1	1.1	80*	37	-9	79	24	77*	-2	27*
CCCCCCCCCC(=O)Nc1cccnc1	1.1	9	95	-7	96	2	nt	nt	nt
CC(=O)c1cccc(NC(=O)N2CCC(NC(=O)C34CC5CC(CC(C5)C3)C4)CC2)c1	1.1	12	91	-6	108	-10	nt	nt	nt
COC(=O)c1cc(NC(=O)c2ccc(F)cc2)cc(C(=O)OC)c1	1	25	81	-1	95	3	nt	nt	nt
O=C(CCn1nnc2ccccc21)NNC(=O)C1CCCCC1	1.1	2	102	-6	95	4	nt	nt	nt
CSc1cccc(CN2CCN(Cc3ccc(F)c(F)c3)C(CCO)C2)c1 (stereo not given)	1.1	0	105	-6	107	-9	nt	nt	nt
O=C(Oc1ccc(-c2cnc3ccccc3n2)cc1)c1cc([N+](=O)[O-])ccc1Cl	1	-3	109	-1	103	-3	nt	nt	nt
Cc1cnc(NC(=O)C2COc3ccccc3O2)s1 (stereo not given)	0.5	71*	45	52*	107	-7	41	-29	-97
Cc1ccc2c(c1)C(N1CCCC1=O)CC(c1ccco1)N2 (stereo not given)	0.1	70*	43	95*	93	18	38	-2	-41
CC1(C)Cc2ccccc2-c2nnc(SCC(=O)N3CCN(c4ccccc4)CC3)n21	1	44*	67	-3	98	2	20	-2	-3
CC(C)CNC(=O)c1ccccc1NC(=O)c1ccccc1N(C)S(=O)(=O)c1ccccc1	1.1	-7	102	-5	95	6	nt	nt	nt
O=C(N/N=C\c1ccc(-c2ccccc2[N+](=O)[O-])o1)C1COc2cc3ccccc3cc2O1 (stereo not given)	1.1	-1	110	-6	88	13	nt	nt	nt
SMILES	FLuc act counter	STAT3 inh-1	STAT3 activator	FLuc inhib CS	STAT1 act	STAT1 blocker	STAT3 inh-2	NFkB inh 2	STAT1 inh 2
COc1cc(/C=C/c2nc3ccccc3s2)cc(OC)c1O	0.9	19	91	9	114	-15	nt	nt	nt
COc1ccc(S(=O)(=O)Nc2ccccc2C)cc1C(=O)N1CCOCC1	1	7	104	2	97	3	nt	nt	nt
CCN(CC)CCNC(=O)c1cc2cc(Br)ccc2s1	1.1	-6	106	-8	99	0	nt	nt	nt
COc1ccc(C(=O)NCc2ccc3c(c2)OCO3)cc1S(=O)(=O)N(C)Cc1ccccc1	1.2	-7	102	-18	105	-6	nt	nt	nt
O=C(O)c1ccc(CNCc2ccc(Cl)cc2)cc1	1.1	14	87	-7	97	3	nt	nt	nt
Cc1nc2ccccn2c1C(=O)NC1CCCc2ccccc21 (stereo not given)	1.1	53*	58	-5	79	21	37	-1	12
O=C(NC(=S)Nc1ccc(Cc2ccncc2)cc1)c1ccccc1	1	9	94	-2	111	-12	nt	nt	nt
Cc1ccc(CSc2nc3ncccc3[nH]2)cc1	0.2	48*	61	83*	107	-8	9	-15	-34
Clc1ccc(-n2ncc3c(N4CCCCCC4)ncnc32)cc1	0.2	87*	29	83*	99	2	71*	49*	12
COc1ccc(-c2cn3nc4c(nc3n2)CCCC4)cc1	0.3	70*	42	68*	124	-7	-17	-6	-10
Cc1ccc(C)c(NS(=O)(=O)c2cc(C(=O)N3CCCC3)ccc2Cl)c1	1	10	96	-2	94	5	nt	nt	nt
FC(F)(F)c1ccccc1NC(=S)Nc1cccc(Cl)c1	1	10	97	-4	96	4	nt	nt	nt
CC(C)CN1C(=O)c2ccc(C(=O)Nc3ccncc3)cc2C1=O	1	49*	63	-1	87	14	57*	6	8
O=C(NC1C(=O)NNC1c1ccc(Cl)cc1)c1ccc(F)cc1 (stereo not given)	1	-2	105	-4	108	-11	nt	nt	nt
C/C(CC(=O)N(C(C)C)C(C)C)=N\NC(=O)c1ccccc1Br	1.1	-1	101	-6	102	-2	nt	nt	nt

High-throughput results: PubChem BioAssay, several laboratories
